Test results reported in ChEMBL document CHEMBL3797149, “1-Sulfonyl-6-Piperazinyl-7-Azaindoles as potent and pseudo-selective 5-HT6 receptor antagonists” (Bioorg Med Chem Lett, 2016).
Activity calls are given as the source filed them. The calls are words filed in the database; no cut-off is given here.

Legend:
[1] = Kinetic solubility in sorensen buffer at pH 7.4 incubated for 1 hr by UV-Visible spectrophotometry; assay type: physicochemical; conditions: read-out: Kinetic_solubility
D(2) dopamine receptor [2] = biological target: T1, D(2) dopamine receptor (Homo sapiens, UniProt P14416); experiment: Displacement of [3H]NMSP from human dopamine D2S receptor expressed in CHO cell membrane incubated for 1 hr by scintillation counting method; assay type: cell membranes
Method in brief: (§1)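 Competition binding: [3H]-LSD displacement for 5-HT6 and [3H]-NMSP displacement for D2. Eight compound concentrations, 5 × 10^-6 to 5 × 10^-13 M, each tested in triplicate. Affinity is reported as Ki.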

CHO = experiment: Selectivity ratio of Ki for human dopamine D2S receptor expressed in CHO cell membrane to Ki for human 5HT6 receptor in HEK293 cell membrane; assay type: cell-based
Method in brief: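 Ki values come from in-house competition binding: [3H]-LSD displacement at 5-HT6 and [3H]-NMSP displacement at D2. Compounds were tested at eight concentrations from 5×10^-6 to 5×10^-13 M in triplicate. The ratio is D2 Ki divided by 5-HT6 Ki.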

[3] = biological target: T2, 5-hydroxytryptamine receptor 6 (Homo sapiens, UniProt P50406); experiment: Displacement of [3H]LSD from human 5HT6 receptor in HEK293 cell membrane incubated for 1 hr by scintillation counting method; assay type: cell membranes; method in brief: as §1
D(2) dopamine receptor [4] = biological target: T1, D(2) dopamine receptor; experiment: Displacement of [3H]methyl-spiperone from human recombinant dopamine D2S receptor expressed in HEK293 cells at 1 uM incubated for 60 mins by scintillation counting method relative to control; assay type: cell-based
Method in brief: (§2)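 Single-point screen at 1 µM (final) within a 106-target panel of neurotransmitter receptors, transporters and ion channels. Read-out is % radioligand displacement.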

[5] = biological target: D(3) dopamine receptor (Homo sapiens) (UniProt P35462); experiment: Displacement of [3H]methyl-spiperone from human recombinant dopamine D3 receptor expressed in CHO cells at 1 uM incubated for 60 mins by scintillation counting method relative to control; assay type: cell-based
Method in brief: (§3)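 Tested at a single concentration in a contract panel of 106 neurotransmitter receptors, transporters and ion channels. Read-out is percent radioligand displacement.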

[6] = biological target: T2, 5-hydroxytryptamine receptor 6; experiment: Displacement of [3H]LSD from human recombinant 5HT6 receptor expressed in CHO cells at 1 uM incubated for 120 mins by scintillation counting method relative to control; assay type: cell-based; method in brief: as §2
[7] = biological target: 5-hydroxytryptamine receptor 1B (Rattus norvegicus) (UniProt P28564); experiment: Displacement of [125I]CYP from 5HT1B receptor in rat cerebral cortex at 1 uM incubated for 120 mins by scintillation counting method relative to control; assay type: tissue-based; method in brief: as §3
[8] = Passive permeability of compound after 4 hrs by sink-PAMPA assay; assay type: ADME; conditions: read-out: permeability
Cytochrome P450 3A4 = Cytochrome P450 3A4 (Homo sapiens, UniProt P08684); experiment: Inhibition of human recombinant CYP3A4 using 7-benzyloxy-trifluoromethylcoumarin as substrate incubated for 30 mins by fluorescence analysis in presence of NADPH; assay type: ADME
Cytochrome P450 2D6 = Cytochrome P450 2D6 (Homo sapiens, UniProt P10635); experiment: Inhibition of human recombinant CYP2D6 using AMMC as substrate incubated for 45 mins by fluorescence analysis in presence of NADPH; assay type: ADME
Mus musculus [9] = experiment: Procognitive effect in CD1 mouse assessed as reversal of scopolamine-induced amnesia by measuring time spent in open arm in acquisition phase at 0.3 to 10 mg/kg, sc pretreated for 10 mins followed by scopolamine injection measured after 30 mins by elevated […] maze test; assay type: functional, organism-based
Method in brief: (§4)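 Elevated plus maze in mice. Test article is given subcutaneously, then scopolamine 10 min later. In the acquisition phase (T1), open-arm time % ([open/(open+enclosed)]×100) and transfer latency to the enclosed arm are recorded. Retention phase (T2) follows 24 h later. n = 13–15 per group; data shown as mean ± SEM and median.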

Mus musculus [10] = experiment: Procognitive effect in CD1 mouse assessed as reversal of scopolamine-induced amnesia by measuring time spent in open arm in retention phase at 0.3 to 10 mg/kg, sc pretreated for 10 mins followed by scopolamine injection measured after 24 hrs by elevated […] maze test; assay type: functional, organism-based; method in brief: as §4

T1 sequence (P14416 whole entry): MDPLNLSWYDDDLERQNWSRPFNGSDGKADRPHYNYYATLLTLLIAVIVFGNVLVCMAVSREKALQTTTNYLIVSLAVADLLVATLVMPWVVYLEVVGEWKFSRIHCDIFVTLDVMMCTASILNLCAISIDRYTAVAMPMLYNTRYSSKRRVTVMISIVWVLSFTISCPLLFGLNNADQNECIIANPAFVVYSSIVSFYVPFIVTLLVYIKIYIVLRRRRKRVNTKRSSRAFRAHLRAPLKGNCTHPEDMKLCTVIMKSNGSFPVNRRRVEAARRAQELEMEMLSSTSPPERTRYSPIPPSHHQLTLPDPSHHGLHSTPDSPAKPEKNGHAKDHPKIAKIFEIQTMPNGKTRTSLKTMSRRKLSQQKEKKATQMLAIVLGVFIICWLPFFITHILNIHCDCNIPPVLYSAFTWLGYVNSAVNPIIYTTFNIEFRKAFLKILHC
T2 sequence (P50406 whole entry): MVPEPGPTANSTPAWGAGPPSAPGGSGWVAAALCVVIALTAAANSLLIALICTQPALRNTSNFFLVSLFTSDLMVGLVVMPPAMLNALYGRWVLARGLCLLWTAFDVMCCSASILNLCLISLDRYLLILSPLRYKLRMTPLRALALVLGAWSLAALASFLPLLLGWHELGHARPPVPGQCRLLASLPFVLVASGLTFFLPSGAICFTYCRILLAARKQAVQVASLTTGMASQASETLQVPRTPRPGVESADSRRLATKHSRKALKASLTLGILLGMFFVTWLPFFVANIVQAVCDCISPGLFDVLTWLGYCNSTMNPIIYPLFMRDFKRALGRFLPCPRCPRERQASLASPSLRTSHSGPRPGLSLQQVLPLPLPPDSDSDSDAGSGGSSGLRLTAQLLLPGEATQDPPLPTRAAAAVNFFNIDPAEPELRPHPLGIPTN
Sequence of Cytochrome P450 3A4 (P08684 whole entry): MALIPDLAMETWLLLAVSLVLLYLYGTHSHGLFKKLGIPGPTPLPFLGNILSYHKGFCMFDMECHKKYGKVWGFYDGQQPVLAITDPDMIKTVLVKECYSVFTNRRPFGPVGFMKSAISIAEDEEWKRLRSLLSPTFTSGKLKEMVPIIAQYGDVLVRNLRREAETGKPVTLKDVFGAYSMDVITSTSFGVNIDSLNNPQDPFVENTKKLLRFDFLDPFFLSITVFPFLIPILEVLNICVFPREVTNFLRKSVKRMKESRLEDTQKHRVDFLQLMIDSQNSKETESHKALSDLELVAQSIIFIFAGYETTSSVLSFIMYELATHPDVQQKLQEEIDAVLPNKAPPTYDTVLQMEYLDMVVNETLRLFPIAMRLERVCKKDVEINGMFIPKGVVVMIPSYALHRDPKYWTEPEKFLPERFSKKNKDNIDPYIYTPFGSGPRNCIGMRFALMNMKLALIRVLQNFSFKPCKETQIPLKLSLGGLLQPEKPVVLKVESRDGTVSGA
Sequence of D(3) dopamine receptor (Homo sapiens) (P35462 whole entry): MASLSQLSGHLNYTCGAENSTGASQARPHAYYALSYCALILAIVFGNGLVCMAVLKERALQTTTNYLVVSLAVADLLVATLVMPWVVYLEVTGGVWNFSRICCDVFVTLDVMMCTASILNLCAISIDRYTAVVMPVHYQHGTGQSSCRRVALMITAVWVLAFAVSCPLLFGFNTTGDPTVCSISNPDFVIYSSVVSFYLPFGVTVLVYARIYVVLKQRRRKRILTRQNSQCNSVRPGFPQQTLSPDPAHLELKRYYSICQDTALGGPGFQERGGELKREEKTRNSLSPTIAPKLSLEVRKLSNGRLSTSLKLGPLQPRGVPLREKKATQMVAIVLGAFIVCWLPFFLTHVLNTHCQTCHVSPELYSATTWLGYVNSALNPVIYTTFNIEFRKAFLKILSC
Sequence of 5-hydroxytryptamine receptor 1B (Rattus norvegicus) (P28564 whole entry): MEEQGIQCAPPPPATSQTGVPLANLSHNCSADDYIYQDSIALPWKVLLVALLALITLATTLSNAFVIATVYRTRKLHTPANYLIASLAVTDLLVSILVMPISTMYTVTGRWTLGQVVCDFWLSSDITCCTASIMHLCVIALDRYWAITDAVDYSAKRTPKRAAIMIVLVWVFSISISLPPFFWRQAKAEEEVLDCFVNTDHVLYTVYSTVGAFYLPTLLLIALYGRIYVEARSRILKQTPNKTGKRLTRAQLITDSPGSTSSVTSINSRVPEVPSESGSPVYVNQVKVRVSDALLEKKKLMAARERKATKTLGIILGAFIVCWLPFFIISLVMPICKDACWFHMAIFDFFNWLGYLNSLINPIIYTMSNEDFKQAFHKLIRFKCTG
Sequence of Cytochrome P450 2D6 (P10635 whole entry): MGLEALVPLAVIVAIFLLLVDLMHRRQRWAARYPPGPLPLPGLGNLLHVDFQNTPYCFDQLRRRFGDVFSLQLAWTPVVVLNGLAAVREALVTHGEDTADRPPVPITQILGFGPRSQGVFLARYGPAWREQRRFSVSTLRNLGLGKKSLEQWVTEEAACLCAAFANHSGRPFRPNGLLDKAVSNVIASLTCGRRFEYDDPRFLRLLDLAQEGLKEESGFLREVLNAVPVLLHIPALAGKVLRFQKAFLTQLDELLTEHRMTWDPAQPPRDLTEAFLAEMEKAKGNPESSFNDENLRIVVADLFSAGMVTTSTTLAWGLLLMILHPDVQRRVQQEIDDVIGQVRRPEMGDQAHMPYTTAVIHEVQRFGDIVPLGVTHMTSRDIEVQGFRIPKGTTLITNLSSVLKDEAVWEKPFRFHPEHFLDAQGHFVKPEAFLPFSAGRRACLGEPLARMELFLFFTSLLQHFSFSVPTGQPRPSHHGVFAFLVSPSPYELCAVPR

| SMILES | Ki (D(2) dopamine receptor [2]) [nM] | Ki [3] [nM] | Ratio Ki (CHO) | other results |
| --- | --- | --- | --- | --- |
| CC(C)CS(=O)(=O)n1ccc2c(-c3ccc(C(F)(F)F)cc3)cc(N3CCN(C)CC3)nc21.O=S(=O)(O)O | – | – | – | solubility kinetic at 1 h [1]: 10 µg/mL |
| CC(C)CS(=O)(=O)n1ccc2c(-c3ccc(C(F)(F)F)cc3)cc(N3CCN(C)CC3)nc21.Cl | – | – | – | solubility kinetic at 1 h [1]: 14 µg/mL |
| CN1CCN(c2cc(-c3ccc(C(F)(F)F)cc3)c3ccn(S(=O)(=O)C4CCCCC4)c3n2)CC1 | > 2000 | 15 | > 133 | – |
| CC(C)CS(=O)(=O)n1ccc2c(-c3ccc(C(F)(F)F)cc3)cc(N3CCN(C)CC3)nc21.O=C(O)/C=C/C(=O)O | – | – | – | solubility kinetic at 1 h [1]: 20 µg/mL |
| CC(C)CS(=O)(=O)n1ccc2c(-c3cccnc3)cc(N3CCN(C)CC3)nc21 | > 2000 | 36 | > 55 | – |
| Br.CC(C)CS(=O)(=O)n1ccc2c(-c3ccc(C(F)(F)F)cc3)cc(N3CCN(C)CC3)nc21 | – | – | – | solubility kinetic at 1 h [1]: 65 µg/mL |
| Cc1noc(C)c1-c1cc(N2CCN(C)CC2)nc2c1ccn2S(=O)(=O)CC(C)C | > 2000 | 129 | > 15 | – |
| CC(C)CS(=O)(=O)n1ccc2c(-c3cnn(C)c3)cc(N3CCN(C)CC3)nc21 | > 2000 | 87 | > 23 | – |
| CCc1ccc(-c2cc(N3CCN(C)CC3)nc3c2ccn3S(=O)(=O)CC(C)C)cc1 | 614 | 11 | 56 | – |
| Cc1cc(-c2cc(N3CCN(C)CC3)nc3c2ccn3S(=O)(=O)CC(C)C)c(C)s1 | 640 | 12 | 53 | – |
| CC(C)CS(=O)(=O)n1ccc2c(-c3ccc(C(F)(F)F)cc3)cc(N3CCN(C)CC3)nc21 | – | – | 80 | Activity (Mus musculus [9]): Active; Activity (Mus musculus [10]): Active |
| CN1CCN(c2cc(-c3ccc(C(F)(F)F)cc3)c3ccn(S(=O)(=O)C4CCOCC4)c3n2)CC1 | > 2000 | 7 | > 285 | – |
| COc1ccc(-c2cc(N3CCN(C)CC3)nc3c2ccn3S(=O)(=O)CC(C)C)cc1 | 22 | 2 | 9 | – |
| CC(C)CS(=O)(=O)n1ccc2c(-c3ccccc3)cc(N3CCN(C)CC3)nc21 | 547 | 16 | 35 | – |
| CC(C)CS(=O)(=O)n1ccc2c(-c3ccc(=O)[nH]c3)cc(N3CCN(C)CC3)nc21 | > 2000 | 231 | > 8 | – |
| CC(C)CS(=O)(=O)n1ccc2c(-c3ccc(C(=O)N(C)C)cc3)cc(N3CCN(C)CC3)nc21 | > 2000 | > 2000 | – | – |
| CC(C)CS(=O)(=O)n1ccc2c(-c3ccc4[nH]ccc4c3)cc(N3CCN(C)CC3)nc21 | 382 | 5 | 76 | – |
| CC(C)CS(=O)(=O)n1ccc2c(-c3ccccc3C(F)(F)F)cc(N3CCN(C)CC3)nc21 | 113 | 24 | 5 | – |
| CC(C)CS(=O)(=O)n1ccc2c(-c3ccc(C(F)(F)F)cc3)cc(N3CCN(C)CC3)nc21.O=C(O)C(O)C(O)C(=O)O | – | – | – | solubility kinetic at 1 h [1]: 11 µg/mL |
| CC(C)CS(=O)(=O)n1ccc2c(-c3ccc(OCc4ccccc4)cc3)cc(N3CCN(C)CC3)nc21 | 86 | 290 | 0.3 | – |
| CC(C)CS(=O)(=O)n1ccc2c(-c3ccc(C(F)(F)F)cc3)cc(N3CCN(C)CC3)nc21.O=C(O)CC(O)(CC(=O)O)C(=O)O | – | – | – | solubility kinetic at 1 h [1]: 14 µg/mL |

Second part, led by results:

| Ki (D(2) dopamine receptor [2]) [nM] | Ki [3] [nM] | SMILES | Ratio Ki (CHO) | other results |
| --- | --- | --- | --- | --- |
| 52 | 8 | COCCS(=O)(=O)n1ccc2c(-c3ccc(C(F)(F)F)cc3)cc(N3CCN(C)CC3)nc21 | 6 | – |
| 108 | 22 | CC(C)CS(=O)(=O)n1ccc2c(-c3ccc(O)cc3)cc(N3CCN(C)CC3)nc21 | 5 | – |
| 1700 | 3 | CC(C)CS(=O)(=O)n1ccc2c(-c3ccc(C(F)(F)F)cc3)cc(N3CCNCC3)nc21 | – | inhibition (D(2) dopamine receptor [4]): 60%; inhibition [5]: 94%; inhibition [6]: 100%; inhibition [7]: 72%; Papp at 4 h [8]: 92 ×10⁻⁶ cm/s; IC50 (Cytochrome P450 3A4): < 1100 nM; IC50 (Cytochrome P450 2D6): > 10000 nM |
| 630 | 48 | CC(C)CS(=O)(=O)n1ccc2c(-c3cccc(C(F)(F)F)c3)cc(N3CCN(C)CC3)nc21 | 13 | – |
| 25 | 6 | CC(C)S(=O)(=O)n1ccc2c(-c3ccc(C(F)(F)F)cc3)cc(N3CCN(C)CC3)nc21 | 4 | – |
| 205 | 7 | CC(C)CS(=O)(=O)n1ccc2c(-c3ccc(C#N)cc3)cc(N3CCN(C)CC3)nc21 | 29 | – |
| 1230 | 54 | CN1CCN(c2cc(-c3ccc(C(F)(F)F)cc3)c3ccn(S(C)(=O)=O)c3n2)CC1 | 22 | – |
